Measured values reported in ChEMBL document CHEMBL2331225, “Structure-based design, synthesis and evaluation of novel anthra[1,2-d]imidazole-6,11-dione derivatives as telomerase inhibitors and potential for cancer polypharmacology” (Eur J Med Chem, 2013).
Activity calls are given as the source filed them. The calls are words filed in the database; no cut-off is given here.

How the values were obtained:
[1] = Cytotoxicity against human H1299 cells assessed as cell viability at 100 uM after 48 hrs by MTT assay; type: functional; conditions: NCI-H1299, 48 h, read-out: Activity
Method in brief: (§1)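 H1299 cells at about 2 × 10³ per well were grown 24 h at 37 °C in 5% CO₂. Compounds were dissolved in DMSO just before use and diluted into complete medium. After 48 h exposure, MTT was added for 4 h at 37 °C, then lysis buffer (20% SDS, 50% DMF) for 16 h at 37 °C. Absorbance was read at 550 nm.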

[2] = Cytotoxicity against human H1299 cells assessed as cell viability at 10 uM after 48 hrs by MTT assay; type: functional; conditions: NCI-H1299, 48 h, read-out: Activity; method in brief: as §1
PC-3 [3] = test: Growth inhibition of human PC3 cells after 48 hrs by SRB assay; type: functional, cell-based; conditions: PC-3, 48 h
Method in brief: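 PC-3 cells were seeded in medium with 5% FBS; after 24 h a plate was fixed with 10% TCA as T₀. Vehicle (0.1% DMSO) or compound was given for 48 h, then cells were TCA-fixed, stained with 0.4% SRB in 1% acetic acid, solubilized in 10 mM Trizma base and read at 515 nm. IC₅₀ is the concentration halving the protein increase seen in controls.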

[4] = molecular target: T1, Telomerase reverse transcriptase (Homo sapiens, UniProt O14746); test: Inhibition of TERT transcriptional activity in human H1299 cells assessed SEAP activity at 1 uM incubated for 24 hrs by SEAP assay; type: cell-based; design: scale not given: the % may be the effect or the level left
Method in brief: (§2)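 H1299 stable clones carry the hTERT promoter (−3338 to +1 bp) upstream of SEAP, introduced by electroporation and selected with G418. About 2 × 10³ cells per well were grown 24 h at 37 °C, given fresh medium, then drug for 24 h. Collected media were heated at 65 °C for 10 min, mixed with equal SEAP buffer (2 M diethanolamine, 1 mM MgCl₂, 20 mM L-homoarginine) and p-nitrophenyl phosphate at 12 mM final.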

[5] = Cytotoxicity against human H1299 cells assessed as cell viability at 1 uM after 48 hrs by MTT assay; type: functional; conditions: NCI-H1299, 48 h, read-out: Activity; method in brief: as §1
[6] = molecular target: DNA polymerase I, thermostable (Thermus aquaticus) (UniProt P19821); test: Inhibition of Thermus aquaticus DNA polymerase compound after telomerase extension step and before PCR-amplification step during TRAP assay
Method in brief: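 TRAP-m variant: compounds were added after the telomerase extension step and before PCR amplification, using H1299 telomerase extracts, with RNase A-treated extracts as negative control.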

[7] = molecular target: T1, Telomerase reverse transcriptase; test: Inhibition of TERT activity in human H1299 cells homogenates incubated for 5 mins by TRAP assay; type: cell-free
Method in brief: (§3)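 Telomerase-active extracts were prepared from H1299 cells, and lysate protein was measured against BSA standards. Compounds were tested in the TRAP assay, with RNase A-treated extracts as negative controls.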

[8] = molecular target: T1, Telomerase reverse transcriptase; test: Inhibition of TERT activity in human H1299 cells homogenates incubated for 5 mins at 100 uM by TRAP assay; type: cell-free; method in brief: as §3
[9] = molecular target: T1, Telomerase reverse transcriptase; test: Inhibition of TERT transcriptional activity in human H1299 cells assessed SEAP activity at 100 uM incubated for 24 hrs by SEAP assay; type: cell-based; design: scale not given: the % may be the effect or the level left; method in brief: as §2
[10] = molecular target: T1, Telomerase reverse transcriptase; test: Inhibition of TERT transcriptional activity in human H1299 cells assessed SEAP activity at 10 uM incubated for 24 hrs by SEAP assay; type: cell-based; design: scale not given: the % may be the effect or the level left; method in brief: as §2
A498 = test: Cytotoxicity against human A498 cells assessed as cell growth level at 10 uM; type: functional
PC-3 [11] = test: Cytotoxicity against human PC3 cells assessed as cell growth level at 10 uM; type: functional
MOLT-4 = test: Cytotoxicity against human MOLT4 cells assessed as cell growth level at 10 uM; type: functional
COLO 205 = test: Cytotoxicity against human COLO205 cells assessed as cell growth level at 10 uM; type: functional
[12] = Cytotoxicity against human NCI-ADR-RES cells assessed as cell growth level at 10 uM; type: functional
DU-145 = test: Cytotoxicity against human DU145 cells assessed as cell growth level at 10 uM; type: functional
[13] = Cytotoxicity against human EKVX cells assessed as cell growth level at 10 uM; type: functional
SNB-19 = test: Cytotoxicity against human SNB19 cells assessed as cell growth level at 10 uM; type: functional

T1 sequence (O14746 whole entry): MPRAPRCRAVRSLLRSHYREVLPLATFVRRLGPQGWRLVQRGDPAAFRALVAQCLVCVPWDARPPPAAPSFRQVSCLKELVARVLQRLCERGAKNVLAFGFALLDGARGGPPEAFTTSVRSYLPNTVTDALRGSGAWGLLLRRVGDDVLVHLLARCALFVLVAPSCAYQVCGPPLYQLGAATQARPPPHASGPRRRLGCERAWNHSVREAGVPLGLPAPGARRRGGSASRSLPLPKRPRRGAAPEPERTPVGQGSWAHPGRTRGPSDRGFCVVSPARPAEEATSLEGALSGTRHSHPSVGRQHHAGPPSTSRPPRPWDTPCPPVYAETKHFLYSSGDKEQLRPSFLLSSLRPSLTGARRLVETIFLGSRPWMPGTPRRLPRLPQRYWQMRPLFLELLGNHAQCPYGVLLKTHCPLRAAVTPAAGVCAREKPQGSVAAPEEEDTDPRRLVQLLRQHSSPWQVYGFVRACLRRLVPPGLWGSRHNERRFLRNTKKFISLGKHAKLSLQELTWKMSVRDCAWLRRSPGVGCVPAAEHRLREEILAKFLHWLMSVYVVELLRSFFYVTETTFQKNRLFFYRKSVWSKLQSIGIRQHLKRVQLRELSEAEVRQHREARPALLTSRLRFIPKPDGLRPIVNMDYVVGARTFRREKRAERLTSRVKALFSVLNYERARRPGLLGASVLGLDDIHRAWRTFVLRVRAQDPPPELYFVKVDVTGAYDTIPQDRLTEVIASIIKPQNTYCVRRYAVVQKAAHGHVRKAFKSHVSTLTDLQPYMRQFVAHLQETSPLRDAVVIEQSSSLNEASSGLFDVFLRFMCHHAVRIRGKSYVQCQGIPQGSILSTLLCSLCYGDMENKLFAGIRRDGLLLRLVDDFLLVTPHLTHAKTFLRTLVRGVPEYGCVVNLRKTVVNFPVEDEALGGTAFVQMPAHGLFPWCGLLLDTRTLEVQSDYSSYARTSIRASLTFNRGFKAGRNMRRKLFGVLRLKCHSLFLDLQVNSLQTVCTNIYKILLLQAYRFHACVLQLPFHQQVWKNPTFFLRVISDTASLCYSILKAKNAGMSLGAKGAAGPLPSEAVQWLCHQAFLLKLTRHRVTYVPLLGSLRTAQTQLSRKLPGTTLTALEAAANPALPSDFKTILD
DNA polymerase I, thermostable (Thermus aquaticus), sequence (P19821 whole entry): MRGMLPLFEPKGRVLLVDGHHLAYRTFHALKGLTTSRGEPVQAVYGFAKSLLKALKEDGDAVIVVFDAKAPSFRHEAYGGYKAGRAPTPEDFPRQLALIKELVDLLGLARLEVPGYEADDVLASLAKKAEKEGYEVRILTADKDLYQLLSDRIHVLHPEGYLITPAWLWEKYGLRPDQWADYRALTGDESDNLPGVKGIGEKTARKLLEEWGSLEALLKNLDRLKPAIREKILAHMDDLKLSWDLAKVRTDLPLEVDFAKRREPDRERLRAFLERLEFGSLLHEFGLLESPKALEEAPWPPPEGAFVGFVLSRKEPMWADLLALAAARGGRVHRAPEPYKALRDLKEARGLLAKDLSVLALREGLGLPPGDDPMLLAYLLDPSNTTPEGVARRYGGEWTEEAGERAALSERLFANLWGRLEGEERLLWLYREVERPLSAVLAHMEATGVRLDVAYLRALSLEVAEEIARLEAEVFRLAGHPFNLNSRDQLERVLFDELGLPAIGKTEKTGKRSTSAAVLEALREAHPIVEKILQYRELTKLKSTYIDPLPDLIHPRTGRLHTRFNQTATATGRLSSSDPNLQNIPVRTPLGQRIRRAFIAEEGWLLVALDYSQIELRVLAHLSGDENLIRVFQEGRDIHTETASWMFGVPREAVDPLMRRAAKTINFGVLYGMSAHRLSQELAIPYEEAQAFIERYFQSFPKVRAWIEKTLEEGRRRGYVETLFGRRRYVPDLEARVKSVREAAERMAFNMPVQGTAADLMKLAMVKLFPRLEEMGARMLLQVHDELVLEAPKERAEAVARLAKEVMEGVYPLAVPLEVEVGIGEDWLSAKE

Structure (SMILES)	viability at 100 µM [1]	viability at 10 µM [2]	IC50 (PC-3 [3])	Activity [4]	viability at 1 µM [5]	inhibition [6]	IC50 [7]	TERT inhibition (active/not active) [8]	Activity [9]	Activity [10]	Activity (A498)	Activity (PC-3 [11])	Activity (MOLT-4)	Activity (COLO 205)	Activity [12]	Activity (DU-145)	Activity [13]	Activity (SNB-19)
CCN1CCN(Cc2nc3ccc4c(c3[nH]2)C(=O)c2ccccc2C4=O)CC1	0%	35%	6.5 µM	92%	86%	inactive	> 10 µM	Active	0%	14%	–	–	–	–	–	–	–	–
CCN(CC)Cc1nc2ccc3c(c2[nH]1)C(=O)c1ccccc1C3=O	0%	55%	10.3 µM	91%	101%	–	–	inactive	0%	32%	49.5%	73.54%	-9.43%	81%	–	–	–	–
CN1CCN(Cc2nc3ccc4c(c3[nH]2)C(=O)c2ccccc2C4=O)CC1	0%	35%	6.5 µM	106%	87%	inactive	> 10 µM	Active	6%	23%	69.36%	60.08%	-13.44%	–	62.93%	–	–	–
O=C1c2ccccc2C(=O)c2c1ccc1nc(CN3CCN(c4ccccn4)CC3)[nH]c21	20%	69%	> 30 µM	91%	91%	–	–	inactive	1%	57%	68.23%	81.46%	–	–	–	89.1%	63%	81%
O=C1c2ccccc2C(=O)c2c1ccc1nc(CN3CCC(CCCC4CCNCC4)CC3)[nH]c21	0%	0%	13.8 µM	96%	97%	inactive	5 µM	Active	3%	8%	–	–	–	–	–	–	–	–
